Measurements: ChEMBL document CHEMBL4312005, “Optimization of pyrrolizine-based Schiff bases with 4-thiazolidinone motif: Design, synthesis and investigation of cytotoxicity and anti-inflammatory potency” (Eur J Med Chem, 2020)

How the values were obtained:
[1] = target: AMP-activated protein kinase (AMPK) alpha-1/beta-1/gamma-1 (Homo sapiens) (UniProt P54619+Q9Y478+Q13131); assay: Inhibition of recombinant human C-terminal His-tagged full length AMPK alpha1/beta1/gamma1 expressed in baculovirus infected Sf9 insect cells assessed as enzyme activity incubated for 15 mins by [gamma-33]ATP based scintillation counting method relative to control; set-up: scale not given: the % may be the effect or the level left
[2] = target: T1, Mitogen-activated protein kinase kinase kinase 5 (Homo sapiens) (UniProt Q99683); assay: Inhibition of recombinant human N-terminal GST-tagged ASK1 (649 to 946 residues) expressed in baculovirus infected Sf9 insect cells assessed as enzyme activity incubated for 15 mins by [gamma-33]ATP based scintillation counting method relative to control; set-up: scale not given: the % may be the effect or the level left
T1 sequence (whole entry): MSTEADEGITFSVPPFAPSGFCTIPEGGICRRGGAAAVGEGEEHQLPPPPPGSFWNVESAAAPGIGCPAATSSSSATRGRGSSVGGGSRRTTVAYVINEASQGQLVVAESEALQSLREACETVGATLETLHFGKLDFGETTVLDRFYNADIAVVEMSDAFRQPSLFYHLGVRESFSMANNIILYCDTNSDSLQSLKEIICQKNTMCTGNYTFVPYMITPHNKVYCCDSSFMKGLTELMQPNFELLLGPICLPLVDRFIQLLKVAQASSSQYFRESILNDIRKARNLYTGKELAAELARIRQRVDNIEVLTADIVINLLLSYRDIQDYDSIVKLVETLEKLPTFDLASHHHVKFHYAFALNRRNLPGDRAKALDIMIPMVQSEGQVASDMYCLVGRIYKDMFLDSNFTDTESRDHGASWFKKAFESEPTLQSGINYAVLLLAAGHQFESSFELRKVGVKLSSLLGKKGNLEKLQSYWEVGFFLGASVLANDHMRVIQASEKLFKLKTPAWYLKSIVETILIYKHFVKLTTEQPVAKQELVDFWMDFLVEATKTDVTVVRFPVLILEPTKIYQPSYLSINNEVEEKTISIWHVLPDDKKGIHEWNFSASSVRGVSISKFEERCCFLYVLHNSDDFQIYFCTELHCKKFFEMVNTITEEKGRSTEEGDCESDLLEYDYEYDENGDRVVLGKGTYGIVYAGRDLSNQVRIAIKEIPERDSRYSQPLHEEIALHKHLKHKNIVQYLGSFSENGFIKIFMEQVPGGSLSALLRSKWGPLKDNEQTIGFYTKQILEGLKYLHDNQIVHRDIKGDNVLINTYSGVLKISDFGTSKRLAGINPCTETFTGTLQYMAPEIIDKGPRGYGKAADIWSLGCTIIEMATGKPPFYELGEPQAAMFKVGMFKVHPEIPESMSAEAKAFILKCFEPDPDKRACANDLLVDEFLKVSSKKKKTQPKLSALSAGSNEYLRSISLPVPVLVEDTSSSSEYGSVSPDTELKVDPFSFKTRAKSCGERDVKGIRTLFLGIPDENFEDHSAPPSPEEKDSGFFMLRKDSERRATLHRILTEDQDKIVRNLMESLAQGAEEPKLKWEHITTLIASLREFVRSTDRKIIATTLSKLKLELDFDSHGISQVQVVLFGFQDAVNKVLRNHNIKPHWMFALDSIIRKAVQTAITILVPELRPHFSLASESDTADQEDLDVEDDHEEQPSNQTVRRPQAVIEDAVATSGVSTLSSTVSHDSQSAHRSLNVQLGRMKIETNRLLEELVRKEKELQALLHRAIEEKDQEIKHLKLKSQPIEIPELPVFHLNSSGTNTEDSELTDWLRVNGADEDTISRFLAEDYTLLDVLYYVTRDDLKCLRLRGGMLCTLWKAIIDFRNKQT

[3] = target: T2, Aurora kinase A (Homo sapiens) (UniProt O14965); assay: Inhibition of recombinant human N-terminal GST-tagged full length Aurora A expressed in baculovirus infected Sf9 insect cells assessed as enzyme activity incubated for 15 mins by [gamma-33]ATP based scintillation counting method relative to control; set-up: scale not given: the % may be the effect or the level left
T2 sequence (whole entry): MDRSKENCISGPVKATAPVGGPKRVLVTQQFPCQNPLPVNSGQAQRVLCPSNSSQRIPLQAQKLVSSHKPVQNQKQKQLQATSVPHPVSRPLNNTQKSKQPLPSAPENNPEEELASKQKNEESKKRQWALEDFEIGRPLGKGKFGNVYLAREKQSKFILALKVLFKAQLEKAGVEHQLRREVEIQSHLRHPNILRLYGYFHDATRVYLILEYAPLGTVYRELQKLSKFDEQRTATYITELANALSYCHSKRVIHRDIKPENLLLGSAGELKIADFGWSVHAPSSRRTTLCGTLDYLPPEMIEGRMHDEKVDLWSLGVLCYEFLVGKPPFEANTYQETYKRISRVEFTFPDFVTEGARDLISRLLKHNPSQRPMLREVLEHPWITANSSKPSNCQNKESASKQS

[4] = target: T3, Dual specificity tyrosine-phosphorylation-regulated kinase 3 (Homo sapiens) (UniProt O43781); assay: Inhibition of DYRK3 (unknown origin) assessed as enzyme activity incubated for 15 mins by [gamma-33]ATP based scintillation counting method relative to control; set-up: scale not given: the % may be the effect or the level left
T3 sequence (whole entry): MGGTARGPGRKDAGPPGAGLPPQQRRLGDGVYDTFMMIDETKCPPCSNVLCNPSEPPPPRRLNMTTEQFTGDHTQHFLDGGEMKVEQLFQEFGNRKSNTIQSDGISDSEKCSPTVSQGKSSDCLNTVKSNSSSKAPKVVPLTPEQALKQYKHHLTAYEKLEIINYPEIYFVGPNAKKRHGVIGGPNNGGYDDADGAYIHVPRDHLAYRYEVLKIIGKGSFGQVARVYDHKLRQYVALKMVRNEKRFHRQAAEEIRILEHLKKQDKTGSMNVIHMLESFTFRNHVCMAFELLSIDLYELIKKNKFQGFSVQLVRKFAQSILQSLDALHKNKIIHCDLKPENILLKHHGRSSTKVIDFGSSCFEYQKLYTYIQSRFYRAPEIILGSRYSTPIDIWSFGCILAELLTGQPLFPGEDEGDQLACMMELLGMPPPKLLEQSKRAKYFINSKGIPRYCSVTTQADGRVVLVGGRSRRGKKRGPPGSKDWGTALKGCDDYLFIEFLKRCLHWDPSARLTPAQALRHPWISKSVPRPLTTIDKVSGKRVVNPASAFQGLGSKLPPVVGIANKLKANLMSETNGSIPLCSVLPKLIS

A2780 = assay: Antiproliferative activity against human A2780 cells assessed as reduction in cell growth incubated for 72 hrs by MTT assay; assay type: functional, cell-based; settings: A2780, 72 h
Method in brief: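 MTT assay on MCF-7, A2780, HT29 and normal MRC5 fibroblast lines (ATCC) grown in DMEM with 10% FBS. Cells exposed to compounds for 72 h, then reduced MTT read at 570 nm.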

[5] = target: Prostaglandin G/H synthase 1 (Homo sapiens, UniProt P23219); assay: Inhibition of human COX1 using arachidonic acid as substrate incubated for 2 mins by ELISA method
MCF7 = assay: Cell cycle arrest in human MCF7 cells assessed as subG1 accumulation at 1 uM incubated for 24 hrs by propidium iodide based flow cytometry (reference value: 0.6 to 3 %); assay type: functional

AMP-activated protein kinase (AMPK) alpha-1/beta-1/gamma-1 (Homo sapiens), sequence (P54619 whole entry, the tested form may be a part): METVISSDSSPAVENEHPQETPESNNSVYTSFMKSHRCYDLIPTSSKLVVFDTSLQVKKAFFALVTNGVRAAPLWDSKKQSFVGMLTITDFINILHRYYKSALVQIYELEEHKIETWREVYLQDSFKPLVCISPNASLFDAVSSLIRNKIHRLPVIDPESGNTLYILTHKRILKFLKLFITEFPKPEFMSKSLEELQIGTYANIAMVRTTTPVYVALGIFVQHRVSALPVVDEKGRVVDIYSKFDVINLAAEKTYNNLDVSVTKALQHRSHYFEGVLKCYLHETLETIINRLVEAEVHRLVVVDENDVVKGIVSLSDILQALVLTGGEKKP
AMP-activated protein kinase (AMPK) alpha-1/beta-1/gamma-1 (Homo sapiens), sequence (Q13131 whole entry partner, the tested form may be a part): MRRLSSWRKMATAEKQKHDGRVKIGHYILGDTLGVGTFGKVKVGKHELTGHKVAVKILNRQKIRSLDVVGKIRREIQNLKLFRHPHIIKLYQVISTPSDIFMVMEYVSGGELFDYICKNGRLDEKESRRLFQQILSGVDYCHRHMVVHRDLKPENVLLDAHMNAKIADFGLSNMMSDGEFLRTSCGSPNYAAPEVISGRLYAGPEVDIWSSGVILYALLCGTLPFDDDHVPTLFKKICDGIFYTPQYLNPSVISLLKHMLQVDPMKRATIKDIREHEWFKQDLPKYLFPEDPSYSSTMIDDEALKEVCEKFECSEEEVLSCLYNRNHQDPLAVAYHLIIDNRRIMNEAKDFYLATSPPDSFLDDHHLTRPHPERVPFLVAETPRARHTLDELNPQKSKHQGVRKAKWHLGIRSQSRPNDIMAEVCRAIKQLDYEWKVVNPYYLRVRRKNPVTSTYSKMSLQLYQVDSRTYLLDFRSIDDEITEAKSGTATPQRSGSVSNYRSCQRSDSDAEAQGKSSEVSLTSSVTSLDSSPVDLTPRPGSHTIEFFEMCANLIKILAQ
AMP-activated protein kinase (AMPK) alpha-1/beta-1/gamma-1 (Homo sapiens), sequence (Q9Y478 2-270 partner limits assumed): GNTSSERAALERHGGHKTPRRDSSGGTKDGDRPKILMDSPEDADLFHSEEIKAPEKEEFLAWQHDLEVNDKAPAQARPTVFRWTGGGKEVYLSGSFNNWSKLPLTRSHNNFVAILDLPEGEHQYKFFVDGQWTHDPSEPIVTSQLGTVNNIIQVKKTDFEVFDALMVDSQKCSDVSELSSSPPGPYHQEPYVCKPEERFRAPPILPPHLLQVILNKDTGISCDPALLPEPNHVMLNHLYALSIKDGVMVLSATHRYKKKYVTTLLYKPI
Prostaglandin G/H synthase 1, sequence (P23219 whole entry): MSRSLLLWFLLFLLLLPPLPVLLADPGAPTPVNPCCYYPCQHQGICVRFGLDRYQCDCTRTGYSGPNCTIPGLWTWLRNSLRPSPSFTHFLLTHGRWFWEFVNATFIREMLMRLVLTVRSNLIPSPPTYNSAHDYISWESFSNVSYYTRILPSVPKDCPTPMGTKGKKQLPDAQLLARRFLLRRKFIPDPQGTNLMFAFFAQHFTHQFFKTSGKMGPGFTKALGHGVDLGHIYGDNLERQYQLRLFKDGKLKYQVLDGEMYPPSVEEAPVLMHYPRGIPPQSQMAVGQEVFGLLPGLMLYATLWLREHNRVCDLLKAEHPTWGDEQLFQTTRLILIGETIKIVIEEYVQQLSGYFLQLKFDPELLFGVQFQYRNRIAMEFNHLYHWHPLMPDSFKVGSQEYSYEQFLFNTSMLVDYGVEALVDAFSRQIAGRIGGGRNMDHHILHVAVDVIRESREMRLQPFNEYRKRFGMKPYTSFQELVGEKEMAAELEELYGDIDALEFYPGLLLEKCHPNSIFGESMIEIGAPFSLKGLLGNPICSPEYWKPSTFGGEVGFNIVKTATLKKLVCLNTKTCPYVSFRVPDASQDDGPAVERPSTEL

Cc1ccc(NC(=O)c2ccc(CN3CCN(C)CC3)cc2)cc1Nc1nccc(-c2cccnc2)n1 showed an Activity [1] of 18%, an Activity [2] of 5% and an Activity [3] of -38%. The Activity [4] was -10%.

Compound CCC1SCC(=O)N1c1c(C#N)c2n(c1C(=O)Nc1ccccc1)CCC2 (centres undefined) has an IC50 (A2780) of 0.22 µM, an IC50 [5] of 43.7 µM and an Activity [1] of 2%. The Activity [2] was -3%, the Activity [3] was -11% and the Activity [4] was 38%. The Activity (MCF7) was 2.4%.

In the case of CC/C=N/c1c(C#N)c2n(c1C(=O)Nc1ccccc1)CCC2, the IC50 (A2780) is reported as 15.6 µM, the IC50 [5] is reported as > 100 µM and the Activity [1] is reported as -4%. It also gave an Activity [2] of -14%, an Activity [3] of -8% and an Activity [4] of 33%.

With CC(C)C/C=N/c1c(C#N)c2n(c1C(=O)Nc1ccc(Br)cc1)CCC2 the IC50 (A2780) was 0.52 µM, the IC50 [5] was > 100 µM and the Activity [1] was 12%. For the same compound, the Activity [2] was 26%, the Activity [3] was 1% and the Activity [4] was -25%. It also gave an Activity (MCF7) of 1%.
